The source made the active and inactive calls. No cut-off for these calls is given here.
Experiments:
[1] = biological target: Induced myeloid leukemia cell differentiation protein Mcl-1 (Homo sapiens, UniProt Q07820); test: Displacement of wild type mBimBH3 from Mcl-1 by solution competition assay
Bcl-2-like protein 2 = biological target: T1, Bcl-2-like protein 2 (Homo sapiens, UniProt Q92843); test: Displacement of wild type mBimBH3 from human Bcl-w by solution competition assay
T1 sequence (Q92843 whole entry): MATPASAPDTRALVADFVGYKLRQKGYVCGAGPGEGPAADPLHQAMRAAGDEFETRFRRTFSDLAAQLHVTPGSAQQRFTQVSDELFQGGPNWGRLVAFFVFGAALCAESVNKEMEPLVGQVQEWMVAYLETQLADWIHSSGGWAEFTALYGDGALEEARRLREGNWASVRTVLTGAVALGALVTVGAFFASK

[2] = biological target: Apoptosis regulator Bcl-2 (Homo sapiens, UniProt P10415); test: Displacement of wild type mBimBH3 from human Bcl-2 by solution competition assay
MEF [3] = test: Cytotoxicity against mouse mcl-1 deficient MEF cells after 24 hrs by Cell titer glo assay in presence of 1% serum; assay type: functional, cell-based
Method in brief: (§1)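 Wild-type (mcl-1 fl/fl) or Mcl-1-deficient mouse embryonic fibroblasts kept in high-glucose DME with asparagine, 2-mercaptoethanol and 10% FCS. Exposed to compound 24 h in medium with 1% or 10% FCS. […] Means ± SEM of three independent experiments.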

MEF [4] = test: Cytotoxicity against mouse MEF cells expressing mcl-1 fl/fl after 24 hrs by Cell titer glo assay in presence of 10% serum; assay type: functional, cell-based; method in brief: as §1
MEF [5] = test: Cytotoxicity against mouse MEF cells expressing mcl-1 fl/fl after 24 hrs by Cell titer glo assay in presence of 1% serum; assay type: functional, cell-based; method in brief: as §1
MEF [6] = test: Cytotoxicity against mouse mcl-1 deficient MEF cells after 24 hrs by Cell titer glo assay in presence of 10% serum; assay type: functional, cell-based; method in brief: as §1
NCI-H889 = test: Cytotoxicity against human NCI-H889 after 48 hrs by MTS assay in presence of 10% human serum; assay type: functional, cell-based; conditions: NCI-H889, 48 h
Method in brief: (§2)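 Treated 48 h in medium with 10% human serum. Each concentration run in duplicate, at least three separate times. Viability read by MTS proliferation assay.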

MEF [7] = test: Cytotoxicity against mouse MEF cells expressing mcl-1 fl/fl after 24 hrs by Cell titer glo assay in presence of 10% fetal bovine serum; assay type: functional, cell-based; method in brief: as §1
NCI-H1963 = test: Cytotoxicity against human NCI-H1963 after 48 hrs by MTS assay in presence of 10% human serum; assay type: functional, cell-based; conditions: NCI-H1963, 48 h; method in brief: as §2
MEF [8] = test: Cytotoxicity against mouse mcl-1 deficient MEF cells after 24 hrs by Cell titer glo assay in presence of 10% fetal bovine serum; assay type: functional, cell-based; method in brief: as §1
Bcl-2-like protein 1 [9] = biological target: T2, Bcl-2-like protein 1 (Homo sapiens, UniProt Q07817); test: Binding affinity to Bcl-Xl assessed as association rate constant by surface plasmon resonance assay
Method in brief: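 Biacore SPR direct binding. Anti-GST antibody amine-coupled to CM5 chip (~10000 RU); GST-Bcl-xL captured (~1200 RU), fresh protein each cycle. Compound series injected at 90 μL/min, 25 °C; association 95 s, dissociation 240 s. Phosphate/NaCl/EDTA/Tween buffer with 5% DMSO, pH 7.4. Double referencing and DMSO solvent correction; fit to one-to-one model with mass transport for k_a, k_d.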

[10] = Cytotoxicity against human NCI-H146 after 48 hrs by MTS assay in presence of 10% human serum; assay type: functional; conditions: NCI-H146, 48 h; method in brief: as §2
MEF [11] = test: Cytotoxicity against mouse MEF cells expressing mcl-1 fl/fl at 10 uM after 24 hrs by Cell titer glo assay in presence of 10% fetal bovine serum; assay type: functional, cell-based
Bcl-2-like protein 1 [12] = biological target: T2, Bcl-2-like protein 1; test: Displacement of biotinylated Bim-BH3 from GST-tagged Bcl-Xl by AlphaScreen competitive assay
Method in brief: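 Titration into a mix of GST-tagged Bcl-xL ΔC25 (0.6 nM final) and biotinylated Bim BH3-26 peptide (5.0 nM final), with anti-GST acceptor and streptavidin donor beads (15 μg/mL each). Protein–acceptor and peptide–donor pairs were preincubated 30 min, then added in turn, 4 h at room temperature. DMSO 1.0% final.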

Chain of Apoptosis regulator Bcl-2 (P10415 whole entry): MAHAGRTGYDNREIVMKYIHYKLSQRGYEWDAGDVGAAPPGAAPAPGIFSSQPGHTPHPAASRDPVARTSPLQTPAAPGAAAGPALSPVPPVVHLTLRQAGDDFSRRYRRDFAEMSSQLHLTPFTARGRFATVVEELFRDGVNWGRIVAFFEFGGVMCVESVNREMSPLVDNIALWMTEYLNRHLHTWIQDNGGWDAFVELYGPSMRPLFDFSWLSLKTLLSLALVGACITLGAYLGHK
Chain of Induced myeloid leukemia cell differentiation protein Mcl-1 (Q07820 whole entry): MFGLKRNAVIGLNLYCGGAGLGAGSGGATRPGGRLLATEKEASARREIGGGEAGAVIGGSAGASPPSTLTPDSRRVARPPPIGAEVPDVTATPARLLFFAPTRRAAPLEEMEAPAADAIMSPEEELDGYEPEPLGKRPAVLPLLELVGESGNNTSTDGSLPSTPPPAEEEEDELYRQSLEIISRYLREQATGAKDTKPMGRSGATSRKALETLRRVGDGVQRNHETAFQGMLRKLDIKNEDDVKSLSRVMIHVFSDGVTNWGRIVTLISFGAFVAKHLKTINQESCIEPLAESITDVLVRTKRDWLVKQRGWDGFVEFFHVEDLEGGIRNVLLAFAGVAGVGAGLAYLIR
T2 sequence (Q07817 whole entry): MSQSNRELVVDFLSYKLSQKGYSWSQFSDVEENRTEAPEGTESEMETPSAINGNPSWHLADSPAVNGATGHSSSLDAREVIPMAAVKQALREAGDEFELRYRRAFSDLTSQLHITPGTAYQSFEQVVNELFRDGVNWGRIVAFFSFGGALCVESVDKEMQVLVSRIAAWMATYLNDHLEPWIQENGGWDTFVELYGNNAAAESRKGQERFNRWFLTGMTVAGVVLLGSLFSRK

| Structure (SMILES) | IC50 [1] [nM] | IC50 (Bcl-2-like protein 2) [nM] | IC50 [2] [nM] | Ka (Bcl-2-like protein 1 [9]) [×10⁵ /M/s] | IC50 (Bcl-2-like protein 1 [12]) [nM] | EC50 (MEF [3]) [nM] | EC50 (MEF [4]) [nM] | EC50 (MEF [5]) [nM] | EC50 (MEF [6]) [nM] | EC50 (NCI-H889) [nM] | EC50 (MEF [7]) [nM] | EC50 (NCI-H1963) [nM] | EC50 (MEF [8]) [nM] | EC50 [10] [nM] | Activity (MEF [11]) |
| --- | --- | --- | --- | --- | --- | --- | --- | --- | --- | --- | --- | --- | --- | --- | --- |
| O=S(=O)(Nc1ncnc2cc(N3CCN(Cc4ccccc4-c4ccc(Cl)cc4)CC3)ccc12)c1ccc(N[C@H](CCN2CCOCC2)CSc2ccccc2)c(S(=O)(=O)C(F)(F)F)c1 | > 1000 | > 1000 | 81 | – | – | 22.4 | > 10000 | > 10000 | 149 | 820 | – | 400 | – | 630 | – |
| CC1(C)CCC(c2ccc(Cl)cc2)=C(CN2CCN(c3ccc4c(NS(=O)(=O)c5ccc(N[C@H](CCN6CCOCC6)CSc6ccccc6)c(S(=O)(=O)C(F)(F)F)c5)ncnc4c3)CC2)C1 | > 1000 | > 1000 | 84 | – | – | 37.2 | > 10000 | > 10000 | 328 | – | – | – | – | – | – |
| CC1(C)CCC(c2ccc(Cl)cc2)=C(CN2CCN(c3ccc(C(=O)NS(=O)(=O)c4ccc(N[C@H](CCN5CCOCC5)CSc5ccccc5)c(S(=O)(=O)C(F)(F)F)c4)cc3)CC2)C1 [NAVITOCLAX] | – | – | – | – | – | – | – | – | – | 120 | – | 51 | – | 80 | – |
| CN(C)CC[C@H](CSc1ccccc1)Nc1ccc(S(=O)(=O)NC(=O)c2ccc(N3CCN(Cc4ccccc4-c4ccc(Cl)cc4)CC3)cc2)cc1[N+](=O)[O-] [ABT 737] | – | – | – | 7.9 | – | 2.03 | > 10000 | > 10000 | 51 | – | – | – | 51 | – | inactive |
| O=[N+]([O-])c1cc(S(=O)(=O)Nc2ncnc3cc(N4CCN(Cc5ccccc5-c5ccc(Cl)cc5)CC4)ccc23)ccc1N[C@H](CCN1CCOCC1)CSc1ccccc1 | > 1000 | > 1000 | 21 | – | – | 24.8 | > 10000 | > 10000 | 190 | 1300 | – | 1400 | – | 3700 | – |
| CN(C)CC[C@H](CSc1ccccc1)Nc1ccc(S(=O)(=O)Nc2ncnc3cc(N4CCN(CC5=C(c6ccc(Cl)cc6)CCC(C)(C)C5)CC4)ccc23)cc1[N+](=O)[O-] | > 1000 | 540 | 12 | – | – | 16 | 4300 | 1610 | 61 | – | – | – | – | – | – |
| O=C(NS(=O)(=O)c1ccc(NCCSc2ccccc2)c([N+](=O)[O-])c1)c1ccc(-c2ccc(F)cc2)cc1 | – | – | – | – | 1500 | – | – | – | – | – | – | – | – | – | – |

Now from value to compound, other results behind:

| IC50 [1] [nM] | IC50 (Bcl-2-like protein 2) [nM] | IC50 [2] [nM] | Ka (Bcl-2-like protein 1 [9]) [×10⁵ /M/s] | IC50 (Bcl-2-like protein 1 [12]) [nM] | Structure (SMILES) | EC50 (MEF [3]) [nM] | EC50 (MEF [4]) [nM] | EC50 (MEF [5]) [nM] | EC50 (MEF [6]) [nM] | EC50 (NCI-H889) [nM] | EC50 (MEF [7]) [nM] | EC50 (NCI-H1963) [nM] | EC50 (MEF [8]) [nM] | EC50 [10] [nM] | Activity (MEF [11]) |
| --- | --- | --- | --- | --- | --- | --- | --- | --- | --- | --- | --- | --- | --- | --- | --- |
| > 1000 | 245 | 13 | – | – | CN(C)CC[C@H](CSc1ccccc1)Nc1ccc(S(=O)(=O)Nc2ncnc3cc(N4CCN(Cc5ccccc5-c5ccc(Cl)cc5)CC4)ccc23)cc1S(=O)(=O)C(F)(F)F | – | – | – | – | – | – | – | – | – | – |
| > 1000 | > 1000 | 21 | – | – | CC1(C)CCC(c2ccc(Cl)cc2)=C(CN2CCN(c3ccc4c(NS(=O)(=O)c5ccc(N[C@H](CCN6CCOCC6)CSc6ccccc6)c([N+](=O)[O-])c5)ncnc4c3)CC2)C1 | 38 | > 10000 | > 10000 | 222 | – | – | – | – | – | – |
| > 1000 | 440 | 8.7 | 1.9 | – | CN(C)CC[C@H](CSc1ccccc1)Nc1ccc(S(=O)(=O)Nc2ncnc3cc(N4CCN(Cc5ccccc5-c5ccc(Cl)cc5)CC4)ccc23)cc1[N+](=O)[O-] | 40 | 5820 | 1680 | 110 | 210 | 5800 | 170 | 110 | 610 | – |
| > 1000 | 275 | 5 | – | – | CN(C)CC[C@H](CSc1ccccc1)Nc1ccc(S(=O)(=O)Nc2ncnc3cc(N4CCN(CC5=C(c6ccc(Cl)cc6)CCC(C)(C)C5)CC4)ccc23)cc1S(=O)(=O)C(F)(F)F | 11.6 | 5460 | 2650 | 37.2 | – | – | – | – | – | – |

From ChEMBL document CHEMBL1687940, “Quinazoline sulfonamides as dual binders of the proteins B-cell lymphoma 2 and B-cell lymphoma extra long with potent proapoptotic cell-based activity” (J Med Chem, 2011)
